For orientation: IC50 means the point on the concentration scale where inhibition reaches its midpoint.

≈ marks a conversion by molar mass, not a printed value. Calls of active or inactive are those of the source. The rule behind the calls is not given here.

In data set [1] the test system is Leishmania donovani. As to the kind of experiment: Antileishmanial activity against Leishmania donovani infected in mouse peritoneal macrophages after 96 hrs. It is filed as functional, organism-based. The gist of the method: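 L. donovani amastigotes from axenic culture grown at pH 5.4, 1.2 × 10⁵ per well added to macrophages; free amastigotes removed after 4 h and medium replaced. Compound dilutions added next day, 96 h incubation. Slides methanol-fixed 10 min, stained with 10% Giemsa; infected and non-infected macrophages counted, infection rates versus controls. Means of at least two independent assays in duplicate.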

Data set [2] can be described thus: Therapeutic index, ratio of IC50 for rat L6 cells to IC50 for Leishmania donovani. It is filed as cell-based. The following applies: read-out: Ratio IC50.
Another data set deals with L6. As to the kind of experiment: Cytotoxicity against rat L6 cells after 4 days. The following applies: L6, 96 h. It is filed as cell-based. The gist of the method: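 Non-infected L6 cells seeded at 2000 cells/well in RPMI 1640, 10% FBS, 2 mM L-glutamine, exposed to serial drug dilutions 4 d at 37 °C, 5% CO₂. […] after 2–4 h. IC50 from sigmoidal inhibition curve; means of at least two independent assays in duplicate.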

The test system of data set [3] is Leishmania donovani. As to the kind of experiment: Antileishmanial activity against Leishmania donovani axenic amastigotes.
Data set [4] is described as follows: Therapeutic index, ratio of IC50 for rat L6 cells to IC50 for Trypanosoma cruzi.
For the next data set, the system named is Trypanosoma cruzi. As to the kind of experiment: Antitrypanosomal activity against Trypanosoma cruzi Tulahuen C2C4 trypomastigotes infected in rat L6 cells after 4 days.
Data set [5] deals with Leishmania donovani. As to the kind of experiment: Antileishmanial activity against Leishmania donovani amastigotes infected in mouse peritoneal macrophages after 96 hrs.
Data set [6] can be described thus: Therapeutic index, ratio of IC50 for rat L6 cells to IC50 for Trypanosoma cruzi C2C4. It is filed as cell-based. The following applies: read-out: Ratio IC50.

Turning to `COc1ccc(I)c2c1CN(Cc1ccccc1)C(C)(C)C2`, the IC50 with Leishmania donovani [1] stood at 3.87 µg/mL (≈ 9.49 µM); in the data set with L6, 30 µg/mL (≈ 73.7 µM); in the data set with Trypanosoma cruzi, 5.2 µg/mL (≈ 12.8 µM). Moreover, the selectivity ratio in data set [2] turned out to be 7.8; in data set [4], 5.77. Also, the result in the data set with Leishmania donovani [3] was inactive.
On to `COc1cc2c(c(OC)c1)CNC(C)(C)C2`, for which the IC50 was 3.46 µg/mL (≈ 15.6 µM) in the data set on Leishmania donovani [1], over 90 µg/mL in the data set on L6, over 30 µg/mL in the data set with Leishmania donovani [5] and over 90 µg/mL with Trypanosoma cruzi.
For `COc1cc(OC)c(-c2ccc(O)cc2)c2c1CNC(C)(C)C2`, the IC50 with Leishmania donovani [1] is over 5 µg/mL; in the data set with L6 it was 28.2 µg/mL (≈ 90 µM); in the data set on Leishmania donovani [5] it was 12.8 µg/mL (≈ 40.7 µM); with Trypanosoma cruzi, 45.2 µg/mL (≈ 144 µM).
With `O=C(Cn1ccnc1[N+](=O)[O-])NCc1ccccc1` [BENZNIDAZOLE], the selectivity ratio in data set [4] was over 360. The same compound returned an IC50 in the data set on Trypanosoma cruzi of 0.25 µg/mL (≈ 0.961 µM).
On to `COc1cc(OC)c2c(c1I)CC(C)(C)N(Cc1ccccc1)C2`, for which the figures for the selectivity ratio in data set [6], in data set [2] and in data set [4] were 27.5, 64.5 and 17.8, respectively. Further, the IC50 with Leishmania donovani [1] came to 1.02 µg/mL (≈ 2.34 µM); with L6 it was 66 µg/mL (≈ 151 µM); with Leishmania donovani [5] it was 2.4 µg/mL (≈ 5.49 µM); in the data set with Trypanosoma cruzi it was 3.7 µg/mL (≈ 8.46 µM).
Consider `COc1cc(OC)c2c(c1Br)CC(C)(C)N(Cc1ccccc1)C2`, for which the selectivity ratio in data set [6] worked out at 20.2; in data set [2] it was 200; in data set [4] it was 14.6. Also, the IC50 is 0.424 µg/mL (≈ 1.09 µM) with Leishmania donovani [1], 84.8 µg/mL (≈ 217 µM) in the data set with L6, 4.2 µg/mL (≈ 10.8 µM) in the data set with Leishmania donovani [5] and 5.8 µg/mL (≈ 14.9 µM) in the data set with Trypanosoma cruzi.
Turning to `COc1cc2c(c(OC)c1)C(C)=NC(C)(C)C2`, the IC50 in the data set with Leishmania donovani [1] is 4.06 µg/mL (≈ 17.4 µM); with L6 it was over 90 µg/mL; with Leishmania donovani [5], 18.2 µg/mL (≈ 78 µM); with Trypanosoma cruzi, 44.8 µg/mL (≈ 192 µM). For the same compound, the selectivity ratio in data set [2] was over 22.2.
Regarding `COc1cc(O)cc2c1CN(Cc1ccccc1)C(C)(C)C2`, the IC50 in the data set with Leishmania donovani [1] stood at 0.521 µg/mL (≈ 1.75 µM); in the data set on L6, 79.6 µg/mL (≈ 268 µM); with Leishmania donovani [5] it was 30 µg/mL (≈ 101 µM); with Trypanosoma cruzi, 22.7 µg/mL (≈ 76.3 µM). Besides, the selectivity ratio in data set [2] stood at 153.
Take `COc1ccc(I)c2c1CNC(C)(C)C2`: the IC50 in the data set on Leishmania donovani [1] worked out at 0.341 µg/mL (≈ 1.08 µM); with L6, 83.9 µg/mL (≈ 265 µM); in the data set on Trypanosoma cruzi it was 10 µg/mL (≈ 31.5 µM). The outcome in the data set on Leishmania donovani [3] was inactive.
In the case of `CCN(CC)CCCC(C)Nc1ccnc2cc(Cl)ccc12` (centres undefined) [CHLOROQUINE], half-maximal inhibition with Leishmania donovani [1] (IC50) was put at 0.23 µg/mL (≈ 0.719 µM). In addition, the selectivity ratio in data set [2] is 1090.
In the case of `COc1cc(OC)c2c(c1Br)CC(C)(C)N=C2C`, the IC50 was determined as 0.377 µg/mL (≈ 1.21 µM) in the data set on Leishmania donovani [1], 57.5 µg/mL (≈ 184 µM) in the data set with L6, 18.9 µg/mL (≈ 60.5 µM) in the data set on Leishmania donovani [5] and 19.8 µg/mL (≈ 63.4 µM) in the data set with Trypanosoma cruzi. Also, the selectivity ratio in data set [2] came out at 152.
For `COc1cc(OC)c2c(c1Br)CC(C)(C)NC2`, the IC50 in the data set with Leishmania donovani [1] is 0.628 µg/mL (≈ 2.09 µM); with L6 it was over 90 µg/mL; with Leishmania donovani [5] it was over 10 µg/mL; with Trypanosoma cruzi, 40.7 µg/mL (≈ 136 µM).
Consider `COc1cc([C@@H]2c3cc4c(cc3[C@H](O)[C@H]3COC(=O)[C@H]23)OCO4)cc(OC)c1OC` [PODOFILOX], for which the IC50 with L6 came out at 0.006 µg/mL (≈ 0.0145 µM).
`COc1ccc(-c2ccc(O)cc2CO)c2c1CNC(C)(C)C2`: the IC50 with Leishmania donovani [1] was 3.55 µg/mL (≈ 11.3 µM); in the data set with L6, over 90 µg/mL; with Leishmania donovani [5], over 30 µg/mL; with Trypanosoma cruzi, over 30 µg/mL.
As to `COc1ccc(-c2c(OC)cc(OC)c3c2CC(C)(C)N=C3C)cc1`, the IC50 with Leishmania donovani [1] was over 5 µg/mL; in the data set with L6 it was 43.4 µg/mL (≈ 128 µM); in the data set with Leishmania donovani [5], over 30 µg/mL; in the data set on Trypanosoma cruzi it was 3.6 µg/mL (≈ 10.6 µM). Further, the selectivity ratio in data set [4] was determined as 12.1.
On to `COc1cc2c(c(OC)c1)CN(Cc1ccccc1)C(C)(C)C2`, for which the IC50 in the data set with Leishmania donovani [1] is 1.4 µg/mL (≈ 4.48 µM); in the data set on L6, over 90 µg/mL; in the data set with Leishmania donovani [5] it was over 10 µg/mL; in the data set with Trypanosoma cruzi, 20.1 µg/mL (≈ 64.5 µM). The selectivity ratio in data set [2] is over 64.5.
On to `COc1cc2c(c(OC)c1)C=NC(C)(C)C2`, for which the IC50 is over 5 µg/mL with Leishmania donovani [1], over 90 µg/mL in the data set on L6, 18.3 µg/mL (≈ 83.5 µM) in the data set on Leishmania donovani [5] and 59.1 µg/mL (≈ 270 µM) in the data set with Trypanosoma cruzi.
Regarding `COc1cccc2c1CNC(C)(C)C2`, the IC50 in the data set with Leishmania donovani [1] is over 5 µg/mL; in the data set on L6 it was over 90 µg/mL; in the data set on Trypanosoma cruzi it was 33 µg/mL (≈ 173 µM). In addition, the result in the data set with Leishmania donovani [3] was inactive.
Take `COc1cc(OS(=O)(=O)C(F)(F)F)cc2c1CN(Cc1ccccc1)C(C)(C)C2`: the IC50 was 4.67 µg/mL (≈ 10.9 µM) in the data set on Leishmania donovani [1], over 90 µg/mL in the data set with L6 and 44.8 µg/mL (≈ 104 µM) with Trypanosoma cruzi. The selectivity ratio in data set [2] is over 19.2. For the same compound, the result in the data set on Leishmania donovani [3] was inactive.
`COc1cc(OC)c2c(c1I)CC(C)(C)NC2`: the IC50 is 0.463 µg/mL (≈ 1.33 µM) in the data set on Leishmania donovani [1], 33.2 µg/mL (≈ 95.6 µM) in the data set on L6, over 10 µg/mL in the data set with Leishmania donovani [5] and 37.7 µg/mL (≈ 109 µM) with Trypanosoma cruzi.
As to `COc1cc(OC)c(-c2ccc(O)c3ccccc23)c2c1CNC(C)(C)C2`, the selectivity ratio in data set [6] was 1.62; in data set [2], 24.1; in data set [4] it was 1.53. Further, the IC50 amounted to 0.349 µg/mL (≈ 0.96 µM) in the data set on Leishmania donovani [1], 8.4 µg/mL (≈ 23.1 µM) in the data set with L6, 5.2 µg/mL (≈ 14.3 µM) with Leishmania donovani [5] and 5.5 µg/mL (≈ 15.1 µM) in the data set with Trypanosoma cruzi.

(Values after ChEMBL document CHEMBL1149756, “Synthesis and antiprotozoal activities of simplified analogs of naphthylisoquinoline alkaloids” (Eur J Med Chem, 2008).)
